Source: PubChem BioAssay
CYP2C19 inhib: human CYP2C19 inhibition; AID 778; CYP2C19 Supersomes, luciferin-H EGE luminescence, 30 min; P33261; 96,000 compounds, 21% hits; inhibition, % at 5 µM;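 active = CYP2C19 inhibition above a set limit at 5 µM in the primary screen, cut at about 50% in these data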;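 also: plate controls were negative control wells for no effect and 2.5 mM tranylcypromine positive control for full effect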
HIV Rev-RRE inh: disrupts HIV-1 Rev binding to RRE RNA; 97,000 compounds, 0.79% hits; P05866; inhibition, % at 8 µM; Rev peptide-RRE RNA binding, FRET;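 active = inhibition above the screen-wide mean plus 3 SD, cut at about 35% in these data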;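 also: 0% = median DMSO wells and 100% = median Neomycin B control wells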
Target sequence (P05866 whole entry, looked up): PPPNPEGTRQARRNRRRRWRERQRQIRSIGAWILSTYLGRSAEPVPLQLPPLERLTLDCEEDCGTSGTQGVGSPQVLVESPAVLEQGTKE
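Assay system: labelled RRE RNA duplex and labelled Rev peptide / Medium: HEPES pH 7.5 salt buffer with EDTA / Reagent: labelled Rev peptide / Schedule: 5 + 15 min at 25 °C / Signal: FRET, excitation 480 nm, emission 540 nm donor and 671 nm acceptor / Benchmarks: DMSO and neomycin B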
CYP2C9 inhib: inhibitors of human CYP2C9. CYP2C9 Supersomes, luciferin-H conversion, luminescence. inhibition, % at 5 µM. 96,000 compounds, 20% hits. AID 777;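 active = blocking of liver enzyme CYP2C9 beyond about 50% at 5 µM, limit read from the data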
Target sequence (P11712 whole entry, looked up): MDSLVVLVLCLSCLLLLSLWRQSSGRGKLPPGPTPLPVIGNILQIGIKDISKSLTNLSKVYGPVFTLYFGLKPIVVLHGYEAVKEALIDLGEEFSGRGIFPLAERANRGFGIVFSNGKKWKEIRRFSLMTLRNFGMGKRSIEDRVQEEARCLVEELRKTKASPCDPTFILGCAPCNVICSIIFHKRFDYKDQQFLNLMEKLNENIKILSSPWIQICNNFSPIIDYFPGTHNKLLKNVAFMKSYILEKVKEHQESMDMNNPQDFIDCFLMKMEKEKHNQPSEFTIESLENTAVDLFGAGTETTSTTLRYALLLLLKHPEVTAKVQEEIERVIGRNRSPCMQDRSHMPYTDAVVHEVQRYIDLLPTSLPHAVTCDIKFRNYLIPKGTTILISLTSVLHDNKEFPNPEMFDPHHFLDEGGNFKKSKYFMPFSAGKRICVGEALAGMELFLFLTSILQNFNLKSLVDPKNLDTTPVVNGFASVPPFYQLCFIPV
CYP2C19 act: increases human CYP2C19 enzyme activity; P33261; recombinant CYP2C19, luciferin-H EGE luminescence; hits give high values; 0 = fully inhibited enzyme, 1 = untreated enzyme; activation factor at 5 µM; 96,000 tested, under 10 active; AID 1025;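 active = activation factor of at least 2 at 5 µM in the primary screen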;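 also: 0 = wells with 2.5 mM tranylcypromine and 1 = vehicle-only wells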
Cav3 T inh: blocks human Cav3.2 T-type calcium channel. 100,000 compounds, 4% hits. O95180. B-score at 10 µM. AID 449739. Cav3.2-expressing cells, Fluo-4 calcium fluorescence FDSS; hits give low values;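 active = single-dose well whose peak fluorescence ratio is a statistical outlier from its plate by either plate-standardised score or position-corrected B-score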
CYP2C9 activ: increases human cytochrome P450 2C9 activity. recombinant CYP2C9, luciferin-H conversion, luminescence; hits give high values; factor 1 = untreated enzyme, 0 = blocked. 96,000 compounds, 1.4% hits. activation factor at 5 µM. P11712;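 active = activation factor of 2 or more for CYP2C9 at a 5 µM dose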;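 also: 0 = sulfaphenazole-blocked wells and 1 = vehicle-only wells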
An asterisk follows results filed as active; / = no result shown; [ ] = another dose, or the depositor's remark. This is a sample that favours compounds with a hit; in the whole collection about 27% have one here.

SMILES	CYP2C19 inhib	HIV Rev-RRE inh	CYP2C9 inhib	CYP2C19 act	Cav3 T inh	CYP2C9 activ
Cc1cc(Cl)ccc1OCCCC(=O)N1CCCCC1	97*	10	-26	0	-2.4	1.3
CCc1ccc2[nH]c(=O)c(CN(CCCN3CCOCC3)C(=O)Nc3ccccc3)cc2c1	56*	7	48	0.4	0.27	0.5
C=CCc1c(C)nc(N)[nH]c1=O	/	12	/	/	1.7	/
COc1ccc2[nH]c(=O)c(CN(CCCN3CCOCC3)C(=O)NCc3ccccc3)cc2c1	-8	0	-1	1.1	-0.5	1
COCCOC(=O)C1=C(C)N=C2SCCC(=O)N2C1c1ccc(OC(=O)c2ccco2)cc1 (stereo unspecified)	73*	2	73*	0.3	-0.0051	0.3
COc1ccc(NC(C)=O)cc1NC(=O)CN1CCN(CC(=O)Nc2ccc(Cl)cc2)CC1	67*	7	25	0.3	2.5	0.8
CCn1c(SCc2nc(-c3ccccc3)no2)nnc1-c1cccs1	51*	15	52*	0.5	-0.79	0.5
O=C(Nc1ccc2c(c1)CCC2)c1ccc(Br)o1	76*	2	-18	0.2	-2.2	1.2
O=C(Nc1ccc(N2CCOCC2)cc1)c1cccc(S(=O)(=O)N2CCCCC2)c1	2	1	10	1	0.45	0.9
Cc1ccc(C(C)C)c(OCC(=O)Nc2ccccc2N2CCN(C)CC2)c1	69*	0	87*	0.3	-2.1	0.1
O=C(CN1CCN(c2ccccc2)CC1)Nc1ccc(Oc2ccccc2)cc1	1	3	17	1	-1.7	0.8
COc1cccc(NC(=O)CN2CCN(S(=O)(=O)c3ccc(F)cc3)CC2)c1	43	4	10	0.6	0.026	0.9
O=C(c1cn(-c2ccccc2)nc1-c1ccc(F)cc1)N1CCOCC1	16	/	32	0.8	/	0.7
Cc1cc2ccccn2c1C(=O)c1nc(N2CCOCC2)ncc1Cl	46	-3	-2	0.5	-0.68	1
Cc1ccccc1NC(=O)C1CC(=O)N(c2ccccc2F)C1 (stereo unspecified)	24	1	-4	0.8	0.3	1
COC(=O)C(C#N)c1nc2ccccc2nc1N1CCN(Cc2ccc3c(c2)OCO3)CC1 (stereo unspecified)	50*	/	47	0.5	/	0.5
O=C(NCc1ccc(F)cc1)c1cc(-c2ccco2)on1	7	5	-6	0.9	-0.78	1.1
CCOC(=O)C1CCCN(C/C(O)=C(\C#N)c2nc(-c3ccc(Cl)cc3)cs2)C1 (stereo unspecified)	14	0	58*	0.9	-0.88	0.4
O=C(Nc1ccc(-n2nncc2-c2ccco2)cc1)c1cc2ccccc2oc1=O	44	-17	63*	0.6	1	0.4
COc1cccc(CNCCSc2nnnn2C)c1OC	77*	3	-3	0.2	0.72	1
Cc1ccc(-c2noc(C3CCCCC3)n2)cc1	-7	5	4	1.1	-0.02	1
O=C(C1CC1)N1CCc2cc(Br)cc(S(=O)(=O)N3CCOCC3)c21	35	2	72*	0.6	1.7	0.3
CC(C)(C)n1nnnc1C(c1ccccn1)N(Cc1ccccc1)Cc1ccc(Cl)cc1 (stereo unspecified)	6	7	32	0.9	-3.4	0.7
O=C(NCCN1CCCC1)c1ccc2c(=O)n(CCc3ccccc3)c(=O)[nH]c2c1	18	3	13	0.8	0.47	0.9
O=C(CSc1nc2ccccc2[nH]1)Nc1ccc2c(c1)OCCO2	38	5	72*	0.6	-3.9*	0.3
SMILES	CYP2C19 inhib	HIV Rev-RRE inh	CYP2C9 inhib	CYP2C19 act	Cav3 T inh	CYP2C9 activ
O=C(Nc1ccccc1N1CCOCC1)c1ccc2c(c1)C(=O)N(Cc1ccncc1)C2=O	79*	8	84*	0.2	-2.1	0.2
Cc1cc(C)c2c(=O)[nH]c(=O)n(Cc3ccccc3)c2n1	-4	9	5	1	-0.16	0.9
COc1cc(S(=O)(=O)N(C)C)ccc1Br	21	1	-206	0.8	0.073	3.1*
COc1ccc(OC)c(C2=NOC(C(=O)Nc3cccc(C(C)=O)c3)C2)c1 (stereo unspecified)	52*	8	-134	0.5	1	2.3*
CCOC(=O)N1CCC(N2C(=O)c3ccc(C(=O)NCc4ccc(F)cc4)cc3C2=O)CC1	29	/	58*	0.7	-2.2	0.4
CCC(=O)N1c2ccc(S(=O)(=O)N(CCO)Cc3ccccc3)cc2CC1C (stereo unspecified)	52*	7	56*	0.5	1	0.4
CC(C)(C)c1cc(/C=N/NC(=O)Cc2nc3ccccc3[nH]2)cc(C(C)(C)C)c1O	93*	11	99*	0.1	-7.6*	0
C/C(N)=C(/C#N)C(=O)COC(=O)c1ccncc1	65*	10	42	0.4	1.2	0.6
COc1ccc(-n2nnnc2-c2cnc3cc4c(cc3c2C)OCO4)cc1	31	0	46	0.7	-0.41	0.5
COC(=O)c1ccc(C(=O)OC)c(NC(=O)CSCc2ccccc2Br)c1	1	11	-6	1	0.31	1.1
Cn1c2ccccc2c2c(C(=O)NCC3CCCO3)cn(C3CCCC3)c(=O)c21 (stereo unspecified)	30	3	40	0.7	1.1	0.6
Cc1cccc(OCC(=O)Nc2ccccc2N2CCN(C(=O)C(C)C)CC2)c1C	30	10	56*	0.7	-4.9*	0.4
CCC(C)NC(=O)c1cn(C)c(=O)c2cc(OC)c(OC)cc12 (stereo unspecified)	41	/	-5	0.6	0.49	1.1
CCOC(=O)c1cnc(SCC(=O)N2CCN(c3ccccc3)CC2)nc1N	26	3	32	0.7	/	0.7
Cn1nc(C(=O)NCc2ccc(F)cc2)c2ccccc2c1=O	/	5	/	/	/	/
O=C(CC12CC3CC(CC(C3)C1)C2)NCCN1CCOCC1	4	5	6	1	0.25	0.9
C=CCn1c(SCn2nnc3ccccc3c2=O)nnc1-c1ccc(Br)cc1	76*	3	75*	0.2	-1.5	0.2
Cc1onc(-c2c(F)cccc2Cl)c1C(=O)N1CCCc2ccccc21	66*	7	26	0.3	-0.77	0.7
CC1(C)C(=O)OC(C(=O)c2ccccc2)C(C)(C)C1=O (stereo unspecified)	91*	1	58*	0.1	0.038	0.4
O=C(Oc1cccc(NC(=O)c2ccco2)c1)c1ccc(Br)c(S(=O)(=O)N2CCCCC2)c1	26	10	48	0.7	-3.5	0.5
Cc1nnc2n(Cc3ccccc3)c(=O)c3c4c(sc3n12)CN(Cc1ccccc1)CC4	6	/	8	0.9	/	0.9
Cc1cccc(C(=O)Nc2c(C#N)c(C)c(C)n2Cc2ccccc2)c1	-13	7	13	1.1	0.18	0.9
O=C(Cc1ncc(C(F)(F)F)cc1Cl)Nc1ccc(F)cc1	91*	5	10	0.1	/	0.9
C=CCNC(=O)C(C#N)c1nc2ccccc2nc1N1CCN(Cc2ccccc2)CC1 (stereo unspecified)	4	10	9	1	0.16	0.9
COc1cc(/C=N\Nc2ccc([N+](=O)[O-])cc2)ccc1OCC(=O)Nc1ccc(C)c(C)c1	4	76*[fluorescence artefact?]	5	1	/	0.9
COC(=O)CNC(=O)c1c(-c2ccccc2Cl)noc1C	11	2	-5	0.9	0.46	1
Cc1ccc(C(O)c2ccncc2)cc1 (stereo unspecified)	72*	6	78*	0.3	-0.04	0.2
